Test [1] is filed under the species Sus scrofa. Description: Evaluated for change in heart rate from baseline at a plasma concentration of 44 nM in pigs. Type of test: functional. The procedure, abridged: (§1)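 Conscious female Landrace/Yorkshire swine (~12 weeks, 14–20 kg), urethra obstructed with a 7.5 mm silver omega ring, telemeterized, held in a restraint cage with ear venous catheters. After a 30 min baseline, increasing doses are given i.v. (3 min infusion) at 30 min intervals. Plasma is sampled 15 min after each dose for LC/MS. MAP and HR are averaged in 5 min bins over each 30 min period, expressed as % change from baseline; n = 2–4.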

The species named for test [2] is Sus scrofa. Description: Evaluated for change in mean arterial pressure from baseline at a plasma concentration of 167 nM in pigs. Type of test: functional. An outline of the steps: as §1
The species entered for test [3] is Sus scrofa. Description: Evaluated for change in heart rate from baseline at a plasma concentration of 167 nM in pigs. Type of test: functional. An outline of the steps:
as §1

The species named for test [4] is Sus scrofa. Description: Evaluated for change in mean arterial pressure from baseline at a plasma concentration of 44 nM in pigs. Type of test: functional. An outline of the steps:
as §1

The species named for test [5] is Sus scrofa. The experiment in a line: Evaluated for change in mean arterial pressure from baseline at a plasma concentration of 12 nM in pigs. Type of test: functional. An outline of the steps: as §1
The species entered for test [6] is Sus scrofa. Description: Evaluated for change in heart rate from baseline at a plasma concentration of 12 nM in pigs. Type of test: functional. The procedure, abridged:
as §1

In test [7] the target is T1, Sulfonylurea receptors; K-ATP channels (Homo sapiens, UniProt O60706+Q09428+Q14654+Q15842). The experiment in a line: Evaluated for K-ATP activity as stable twitch response through field-stimulated landrace pig detrusor assay (FSLPD). Type of test: functional, Sus scrofa. The settings on record: target entry is the homologue from another species.
The target of test [8] is T1, Sulfonylurea receptors; K-ATP channels. Description: Evaluated for K-ATP activity as in vitro bladder relaxation in spontaneous Landrace pig detrusor strips (SLPD). Type of test: functional, Sus scrofa. The settings on record: target entry is the homologue from another species. An outline of the steps: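 Bladder strips taken near the trigonal region of Landrace pig bladder, contracting spontaneously (myogenic, no cholinergic component). Test agents added at increasing concentrations; the read-out is the reduction in area under the contraction curve.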

Test [9] has the same target. Description: Evaluated for K-ATP activity in terms of change in membrane potential through guinea pig bladder assay. Type of test: functional, Cavia porcellus. The settings on record: target entry is the homologue from another species.
Test [10] in a line: Selectivity expressed as the ratio of pEC50 (SLPD) and pEC50 (FSLPD). Type of test: functional.
The species named for test [11] is Sus scrofa. The experiment in a line: Evaluated for change in heart rate from baseline at a plasma concentration of 24 nM in pigs. Type of test: functional. The procedure, abridged:
as §1

The species entered for test [12] is Sus scrofa. The experiment in a line: Evaluated for change in mean arterial pressure from baseline at a plasma concentration of 95 nM in pigs. Type of test: functional. The procedure, abridged: as §1
Test [13] is filed under the species Sus scrofa. Description: Evaluated for change in heart rate from baseline at a plasma concentration of 1.9 nM in pigs. Type of test: functional. An outline of the steps:
as §1

The species entered for test [14] is Sus scrofa. Description: Evaluated for change in mean arterial pressure from baseline at a plasma concentration of 24 nM in pigs. Type of test: functional. The procedure, abridged:
as §1

The species named for test [15] is Sus scrofa. The experiment in a line: Evaluated for change in mean arterial pressure from baseline at a plasma concentration of 1.9 nM in pigs. Type of test: functional. The procedure, abridged:
as §1

For test [16], the target named is T1, Sulfonylurea receptors; K-ATP channels. The experiment in a line: Evaluated for K-ATP activity in terms of stable twitch response through field-stimulated landrace pig detrusor assay. Type of test: functional, Sus scrofa. The settings on record: target entry is the homologue from another species.
The species entered for test [17] is Sus scrofa. The experiment in a line: Evaluated for change in heart rate from baseline at a plasma concentration of 95 nM in pigs. Type of test: functional. An outline of the steps: as §1

The text below walks through data of ChEMBL document CHEMBL1148324 (J Med Chem, 2004).

Turning to `CC1(C)Oc2ccc(C#N)cc2[C@H](N2CCCC2=O)[C@H]1O` (single isomer, unassigned) [(-)-CROMAKALIM], the figures for the “Delta HR” value in the test listed under Sus scrofa [1], in the test listed under Sus scrofa [3] and in the test listed under Sus scrofa [6] were 38%, 47% and 13%, respectively. Further, the “Delta MAP” value is -33% in the test filed under Sus scrofa [2], -12% in the test listed under Sus scrofa [4] and -6.3% in the test filed under Sus scrofa [5].

As to `O=C1CCCC2=C1[C@@H](c1ccc(F)c(Br)c1)C1=C(CCS1(=O)=O)N2`, the EC50 was 69.2 nM in test [7], 12.6 nM in [8] and 43.7 nM in test [9]. The Selectivity in test [10] was found to be 5.5.

On to `O=C1CCCC2=C1[C@H](c1ccc(F)c(Br)c1)C1=C(CCS1(=O)=O)N2`, for which the “Delta HR” value worked out at 3.5% in the test listed under Sus scrofa [11], 6.2% in the test filed under Sus scrofa [13] and 56% in the test listed under Sus scrofa [17]. The entries for the “Delta MAP” value in the test filed under Sus scrofa [12], in the test filed under Sus scrofa [14] and in the test listed under Sus scrofa [15] were -27%, -6.9% and -5.4%, respectively. Besides, the figures for the EC50 in test [8], in [9] and in test [16] were 22.9 nM, 123 nM and 234 nM, respectively. Further, in test [10], the Selectivity was 10.
